High-throughput results from PubChem BioAssay.
L major viab = Leishmania major promastigote growth inhibition. Leishmania major promastigotes, resazurin fluorescence viability. inhibition, % at 10 µM. 9% of 200,000 active; in the data active means inhibition above about 50%;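 further: promastigotes grown with compound for 44 hours at 28 °C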
NLRP3 yeast inh = inhibitors of NALP3 inflammasome in yeast | Yeast reconstituted NLRP3/ASC/caspase-1, beta-gal luminescence, 24 h | inhibition, % at 10 µM | 0.39% of 330,000 active;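 active means inhibition of 50% or more; inactive means inhibition below 50%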
T cruzi inh = blocks replication of Trypanosoma cruzi; inhibition, % (concentration not given with the values); AID 1885; 1.4% of 300,000 active; T. cruzi beta-gal in NIH3T3, luminescence, 90 h;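 active means mean inhibition across valid replicates above about 55%, limit read from the data; inconclusive means mean below that limit but half or more replicates reach it; inactive means mean below it, under half of replicates reach it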;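 further: signal also drops with host cell toxicity which is not excluded here; higher percent means less beta-gal luminescence so fewer parasites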
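System: NIH/3T3 fibroblasts plus reporter T. cruzi. Medium: DMEM plus 2% FBS. Probe or stimulus: 5000 reporter trypomastigotes per well. Compound: single 50 nL compound addition per well in DMSO. Incubation: co-culture of at least 90 h after 3 h attachment. Detection: GalScreen β-gal luminescence, detergent lysis, 60 min. Evaluation: parasite load inhibition, %.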
Calb FLC = C. albicans growth modulation with fluconazole; C. albicans CaCi-2 + fluconazole, Alamar Blue growth, 48 h; 0.57% of 300,000 active; growth inhibition, % (test concentration not listed); AID 1979;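 active means growth inhibition above about 58% in most replicates, limit read from the data, passing the limit was not always enough; inconclusive means exactly half the replicates above a set limit; inactive means most replicates below a set limit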;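 further: all wells also contain fluconazole at 8 µg/ml as a sub-toxic cotreatment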
NALP1 inh = NALP1 inhibition; 0.61% of 280,000 active; S. cerevisiae NALP1/ASC/caspase-1 growth, X-gal OD620, 72 h; inhibition, % at 10 µM; AID 2071; in the data active means inhibition mostly above about 24%, no sharp cut-off; inactive means mostly below about 32%
PolyA inhibitor = yeast polyadenylation inhibition | 0.02% of 300,000 active | activity score, % at 12 µM | S. cerevisiae SKY197-pL101 polyadenylation reporter, beta-gal luminescence; efflux-impaired pdr1/pdr3 knockout yeast; score 100 = 6 SD above DMSO;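 active means lowest replicate activity score at least 50, where 100 means six control SD above control mean; inconclusive means lowest score under 50 but half or more replicates reach 50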;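 further: yeast exposed to compound for 9 h at 30 °C; higher score means more reporter readthrough which indicates perturbed polyadenylation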
Numbers stand for hits; 0 = inactive; ? = inconclusive; - = no result shown. This is one part of a sample in which hits are shown more often than they occur.

SMILES	L major viab	NLRP3 yeast inh	T cruzi inh	Calb FLC	NALP1 inh	PolyA inhibitor
CCN(CC)c1ccc(C(=O)OCC(=O)Nc2ccc3[nH]c(=O)[nH]c3c2)cc1	0	0	0	0	0	0
CC(=O)Nc1ccc(/C(C)=N/Nc2nc(Nc3ccccc3)nc(N3CCOCC3)n2)cc1	0	0	67	0	0	-
CC(C)CCNC(=O)c1cc(-c2cccs2)nc2ccccc12	-	0	0	-	0	0
O=C(Cn1cnc([N+](=O)[O-])n1)N/N=C/c1ccccc1O	100	0	0	0	0	0
COc1ccc(CNCCSc2nnnn2C)cc1OC	0	0	0	?	0	0
Cc1ccccc1NC(=O)COc1ccc(S(=O)(=O)N2CCCC2)cc1C	-	0	0	0	0	0
O=C(O)c1cccnc1Sc1ccc(Cl)cc1	0	0	0	0	0	0
CSC1=C(C#N)C(=O)NC(c2ccc(Cl)cc2)S1 (configuration not stated)	-	0	0	0	-	0
COCC(C)n1c(C)cc(C(=O)CSc2ncccn2)c1C (configuration not stated)	0	0	0	0	0	0
CSCCC(NC(=O)C12CC3CC(CC(C3)C1)C2)C(=O)OCC(=O)c1ccc(Cl)cc1 (configuration not stated)	0	0	0	0	0	0
O=C(Nc1nnc(-c2ccc(Cl)cc2)o1)c1ccc(N2C(=O)CCC2=O)cc1	65.7	0	0	0	0	0
O=[N+]([O-])c1ccc(Nc2nc(NC3CCCCC3)nc(N3CCCC3)n2)cc1	98.3	0	64.6	0	0	0
Cc1ccc(N2CCN(S(=O)(=O)c3ccc(F)c(C)c3)CC2)c(C)c1	0	0	0	0	0	0
CCOC(=O)C(C)(C)NS(=O)(=O)c1ccc(Cl)c([N+](=O)[O-])c1	0	0	0	0	0	0
O=C(CCN1CCC(c2ccccc2)C1)c1ccccc1 (configuration not stated)	0	0	0	0	22.9	0
CC[n+]1c(/C=C/N(C)c2ccccc2)oc2ccccc21	100	0	78	0	0	0
Brc1ccc(OCCN2CCOCC2)cc1	-	0	0	0	-	0
O=C(NCC(c1cccnc1)N1CCOCC1)C1CCCCC1 (configuration not stated)	0	0	0	0	0	0
COC(=O)c1ccc(Oc2c(C(F)(F)F)oc3c(CN4CCN(C)CC4)c(O)ccc3c2=O)cc1	99.8	0	0	0	0	0
OCC1(Cc2cccc(C(F)(F)F)c2)CCN(Cc2cc(F)cc(F)c2)CC1	86	0	0	0	0	0
COC(=O)c1c(NC(=S)NN2CCN(C)CC2)sc2c1CCC(C)C2 (configuration not stated)	100	0	0	0	0	0
O=C(NCc1ccncc1)C12CC3CC(CC(C3)C1)C2	0	0	0	0	0	0
O=Nc1c(O)n(Cc2cccc(C(F)(F)F)c2)c2ccccc12	0	0	0	116.9	0	0
Cc1ccc(-n2ncc(C(=O)Nc3ccc(Cl)cc3)c2C2CCNCC2)cc1C	98.7	0	0	0	0	0
CCN(C(=O)CSc1nnc(Nc2ccccc2)s1)C1CCS(=O)(=O)C1 (configuration not stated)	58	0	0	0	0	0
SMILES	L major viab	NLRP3 yeast inh	T cruzi inh	Calb FLC	NALP1 inh	PolyA inhibitor
Cc1cccc(N2CCC(N3CCN(C4CCCCC4)C(CCO)C3)CC2)c1C (configuration not stated)	88.3	0	0	0	0	0
O=C(CSC(=S)N1CCOCC1)Nc1ncc2c(n1)CC(c1ccco1)CC2=O (configuration not stated)	-	0	0	0	-	0
Cc1[nH][nH]c(=O)c1C(c1ccc(-c2ccc(C(=O)O)cc2)o1)c1c(C)[nH][nH]c1=O	0	-	-	-	0	-
CCN(CC)S(=O)(=O)c1cccc(C(=O)N/N=C/c2ccc(N3CCOCC3)cc2)c1	0	0	0	0	0	0
COc1ccc(-c2cc(-c3ccc(O)cc3)nc(N)c2C#N)cc1OC	65.0	0	0	0	0	0
CCOC(=O)N1CCN(CC(O)COC(CC)c2ccccc2)CC1 (configuration not stated)	91	0	0	0	0	0
CCN1C(=O)[C@H]2[C@@H](c3ccc(C)cc3)N3C(=O)N(c4ccc(OC)cc4)C(=O)[C@@]3(CC)[C@H]2C1=O	-	0	0	0	-	0
CCOC(=O)c1cnc2c(C)cc(Cl)cc2c1N1CCN(C)CC1	-	0	0	0	0	0
CC1(C2CC2)NC(=O)N(CC(=O)Nc2ccc(SC(F)F)cc2)C1=O (configuration not stated)	-	0	-	-	-	-
O=C1C(Nc2ccccc2)=C(NS(=O)(=O)c2ccccc2)C(=O)c2ccccc21	0	0	0	0	0	0
O=C1C=C(Nc2cccc3cccnc23)c2ccccc2C1=O	-	0	0	101	0	0
CCS(=O)(=O)N1CCN(Cc2ccccc2OC)CC1	60.1	0	0	0	0	0
